Measured values reported in ChEMBL document CHEMBL3046913, “Feeding deterrence and contact toxicity of Stemona alkaloids-a source of potent natural insecticides” (2002).
Converted amounts (≈) assume the structure as drawn. The source made the active and inactive calls. The rule behind the calls is not given here.

Tests used:
Spodoptera littoralis [1] = assay: Toxicity in neonate larvae of Spodoptera littoralis after 48 hr; type: functional
Summary of the method: (§1)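 Contact toxicity: glass vials were coated with seven concentrations of test compound and the solvent evaporated. Twenty neonate larvae were held in the vials for 3 h, then given artificial diet. Survival was read at 48 h and LC50 derived by probit-log analysis. Run in triplicate or duplicate.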

Spodoptera littoralis [2] = assay: Growth inhibition of neonate larvae of Spodoptera littoralis after 5 days; type: functional; settings: 120 h
Summary of the method: (§2)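 Chronic diet assay: neonate larvae (n = 20) from a lab colony were kept on artificial diet spiked via MeOH with eight concentrations of pure alkaloid (0.1-500 ppm). After 5 days in a moist chamber, dark, at 26 °C, survival and weight of survivors were compared with solvent-treated controls. LC50 and EC50 (50% growth inhibition) were derived by probit-log analysis. Run in triplicate.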

Spodoptera littoralis [3] = assay: Insecticidal activity against neonate larvae of Spodoptera littoralis after 5 days; type: functional; settings: 120 h; summary of the method: as §2
Spodoptera littoralis [4] = assay: Toxicity in neonate larvae of Spodoptera littoralis at 133 ug/dm2 after 48 hr; type: functional, organism-based; summary of the method: as §1
Spodoptera littoralis [5] = assay: Antifeedant activity against fifth instar larvae of Spodoptera littoralis assessed as < 5% of total area of treated leaf disks in each petri dish consumed at 0.001 ug/cm2 after 24 hr by leaf disk choice assay; type: functional, organism-based
Summary of the method: (§3)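 Leaf disk choice test with fifth instar larvae (about 70 mg each). Lettuce disks of 1.33 cm2 were treated on the upper surface with pure compound at 1-0.001 µg/cm2 in MeOH; controls got solvent only. Two treated and two control disks were placed on moist filter paper with two larvae. Scoring was done when about 50% of control area (0.665 cm2) was eaten, 24 h maximum. Three trials in duplicate, six replicates.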

Spodoptera littoralis [6] = assay: Antifeedant activity against fifth instar larvae of Spodoptera littoralis assessed as inhibition of feeding without tasting treated leaf disk at 0.01 ug/cm2 after 24 hr by leaf disk choice assay; type: functional, organism-based; summary of the method: as §3
Spodoptera littoralis [7] = assay: Antifeedant activity against fifth instar larvae of Spodoptera littoralis assessed as inhibition of feeding without tasting treated leaf disk at 0.1 ug/cm2 after 24 hr by leaf disk choice assay; type: functional, organism-based; summary of the method: as §3
Spodoptera littoralis [8] = assay: Antifeedant activity against fifth instar larvae of Spodoptera littoralis assessed as inhibition of feeding without tasting treated leaf disk at 1 ug/cm2 after 24 hr by leaf disk choice assay; type: functional, organism-based; summary of the method: as §3
Spodoptera littoralis [9] = assay: Antifeedant activity against fifth instar larvae of Spodoptera littoralis at 0.001 ug/cm2 after 24 hr by leaf disk choice assay; type: functional, organism-based; summary of the method: as §3
Spodoptera littoralis [10] = assay: Antifeedant activity against fifth instar larvae of Spodoptera littoralis assessed as 5 to 20% of total area of treated leaf disks in each petri dish consumed at 0.01 ug/cm2 after 24 hr by leaf disk choice assay; type: functional, organism-based; summary of the method: as §3
Spodoptera littoralis [11] = assay: Toxicity in sixth instar larvae of Spodoptera littoralis assessed as survival at 100 ug/larvae treated directly into hemolymph after 48 hr

Row | SMILES | LC50 (Spodoptera littoralis [1]) [microg/dm2] | EC50 (50% growth inhibition) (Spodoptera littoralis [2]) [µg/mL] | LC50 (Spodoptera littoralis [3]) [µg/mL] | AFI (Spodoptera littoralis [4]) | AFI (Spodoptera littoralis [5]) | AFI (Spodoptera littoralis [6]) | AFI (Spodoptera littoralis [7]) | AFI (Spodoptera littoralis [8]) | AFI (Spodoptera littoralis [9]) | AFI (Spodoptera littoralis [10]) | Survival (Spodoptera littoralis [11]) [%]
1 | CC/C=C/[C@@]12[C@@H]3C[C@H]4[C@H]5[C@H](C)/C(=C6/OC(=O)C(C)=C6OC)O[C@]5(O3)[C@@H]1CCN42 [DIDEHYDROSTEMOFOLINE] | 1.01 | 0.46 (≈ 1.19 µM) | 0.84 (≈ 2.18 µM) |  |  |  |  |  |  |  | 
2 | CC[C@H](O)C[C@@]12[C@@H]3C[C@H]4[C@H]5[C@H](C)/C(=C6/OC(=O)C(C)=C6OC)O[C@]5(O3)[C@H]1CCN42 [2'-HYDROXYSTEMOFOLINE] |  | 38.5 (≈ 95.3 µM) | 30.3 (≈ 75.2 µM) |  |  |  |  |  |  |  | 
3 | CCCC[C@@]12C3CCN1[C@H]1C[C@H]2O[C@@]32O/C(=C3\OC(=O)C(C)=C3OC)[C@@H](C)[C@H]12 [STEMOFOLINE] | 0.59 | 1.46 (≈ 3.77 µM) | 2.04 (≈ 5.26 µM) |  |  |  |  |  |  |  | 
4 | C/C=C(\C)C(=O)O[C@H]1C[C@@H](OC(C)=O)[C@@]2(C(=O)OC)CO[C@H]3[C@@H](O)[C@@](C)([C@]45O[C@@]4(C)[C@@H]4C[C@H]5O[C@@H]5OC=C[C@@]54O)[C@H]4[C@]1(CO[C@]4(O)C(=O)OC)[C@@H]32 [AZADIRACHTIN A] |  |  | 8.2 (≈ 11.4 µM) | inactive | Active | Active | Active | Active |  |  | 
5 | CC[C@@H]1[C@H]2CCCCN3[C@H]2[C@H](C[C@H]3[C@@H]2C[C@H](C)C(=O)O2)[C@@H]2[C@H]1OC(=O)[C@H]2C [TUBEROSTEMONINE] |  |  | > 500 | inactive |  |  | Active | Active | inactive | Active | 100
